Assay results taken from ChEMBL document CHEMBL2311305, “Antiproliferative potency of novel benzofuran-2-carboxamides on tumour cell lines: cell death mechanisms and determination of crystal structure” (Eur J Med Chem, 2013).
Activity calls are given as the source filed them. The calls are words filed in the database; no cut-off is given here.

Columns and labels:
MIA PaCa-2 = experiment: Cytotoxicity against human MIAPaCa2 cells after 72 hrs by MTT assay; assay type: functional, cell-based
In short: (§1)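 Cells seeded at 3000-6000 per well on day 0, according to cell line doubling time. Compound added in five 10-fold dilutions, 72-h incubation, then MTT colorimetric read-out. Absorbances converted to percentage growth by NCI formulae. IC50 obtained by linear regression between the concentrations bracketing PG 50; ">100" assigned when no concentration reaches it. Quadruplicate points, three independent experiments.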

SK-BR-3 = experiment: Cytotoxicity against human SKBR3 cells after 72 hrs by MTT assay; assay type: functional, cell-based; details: SK-BR-3, 72 h; in short: as §1
HeLa = experiment: Cytotoxicity against human HeLa cells after 72 hrs by MTT assay; assay type: functional, cell-based; in short: as §1
MCF7 = experiment: Cytotoxicity against human MCF7 cells after 72 hrs by MTT assay; assay type: functional, cell-based; in short: as §1
WI-38 = experiment: Cytotoxicity against human WI38 cells after 72 hrs by MTT assay; assay type: cell-based; in short: as §1
SW-620 [1] = experiment: Cytotoxicity against human SW620 cells after 72 hrs by MTT assay; assay type: functional, cell-based; in short: as §1
SW-620 [2] = experiment: Induction of cell cycle arrest in human SW620 cells assessed as G1 phase cells at 5 uM after 24 hrs by PI-staining based flow cytometric analysis (reference value: 46.3 +/- 1.8%); assay type: functional
SW-620 [3] = experiment: Induction of cell cycle arrest in human SW620 cells assessed as S phase cells at 10 uM after 48 hrs by PI-staining based flow cytometric analysis (reference value: 39.9 +/- 0.5%); assay type: functional
SW-620 [4] = experiment: Induction of apoptosis in human SW620 cells assessed as caspase3 activation at 10 uM after 24 to 48 hrs by caspase protease assay; assay type: functional, cell-based
In short: (§2)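 Compound at 5 µM on SK-BR-3 and 10 µM on SW620. Cells harvested after 24 and 48 h, washed in PBS, lysed 10 min on ice, centrifuged. Lysate diluted to 3 mg/mL protein and mixed with DTT-containing reaction buffer and caspase-3, -8 or -9 substrate. Incubated 90 min at 37 °C in the dark. Absorbance read at 405 nm, duplicates, compared with untreated control.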

SW-620 [5] = experiment: Induction of cell cycle arrest in human SW620 cells assessed as S phase cells at 5 uM after 48 hrs by PI-staining based flow cytometric analysis (reference value: 39.9 +/- 0.5%); assay type: functional
SW-620 [6] = experiment: Induction of cell cycle arrest in human SW620 cells assessed as subG1 phase cells at 5 uM after 48 hrs by PI-staining based flow cytometric analysis (reference value: 8.5 +/- 2.1%); assay type: functional
SW-620 [7] = experiment: Induction of cell cycle arrest in human SW620 cells assessed as G2/M phase cells at 10 uM after 48 hrs by PI-staining based flow cytometric analysis (reference value: 8.9 +/- 0.4%); assay type: functional
SW-620 [8] = experiment: Induction of cell cycle arrest in human SW620 cells assessed as subG1 phase cells at 5 uM after 24 hrs by PI-staining based flow cytometric analysis (reference value: 6.9 +/- 2.1%); assay type: functional
SW-620 [9] = experiment: Induction of cell cycle arrest in human SW620 cells assessed as G2/M phase cells at 10 uM after 24 hrs by PI-staining based flow cytometric analysis (reference value: 12.6 +/- 1%); assay type: functional
SW-620 [10] = experiment: Induction of cell cycle arrest in human SW620 cells assessed as S phase cells at 10 uM after 24 hrs by PI-staining based flow cytometric analysis (reference value: 41.1 +/- 0.8%); assay type: functional
SW-620 [11] = experiment: Induction of apoptosis in human SW620 cells assessed as caspase9 activation at 10 uM after 24 to 48 hrs by caspase protease assay; assay type: functional, cell-based; in short: as §2
SW-620 [12] = experiment: Induction of cell cycle arrest in human SW620 cells assessed as G2/M phase cells at 5 uM after 48 hrs by PI-staining based flow cytometric analysis (reference value: 8.9 +/- 0.4%); assay type: functional
SW-620 [13] = experiment: Induction of apoptosis in human SW620 cells assessed as caspase8 activation at 10 uM after 24 to 48 hrs by caspase protease assay; assay type: functional, cell-based; in short: as §2
SW-620 [14] = experiment: Induction of cell cycle arrest in human SW620 cells assessed as G1 phase cells at 10 uM after 48 hrs by PI-staining based flow cytometric analysis (reference value: 51.1 +/- 2.5%); assay type: functional
SW-620 [15] = experiment: Induction of cell cycle arrest in human SW620 cells assessed as G2/M phase cells at 5 uM after 24 hrs by PI-staining based flow cytometric analysis (reference value: 12.6 +/- 1%); assay type: functional
SW-620 [16] = experiment: Induction of cell cycle arrest in human SW620 cells assessed as subG1 phase cells at 10 uM after 48 hrs by PI-staining based flow cytometric analysis (reference value: 8.5 +/- 2.1%); assay type: functional
SW-620 [17] = experiment: Induction of cell cycle arrest in human SW620 cells assessed as subG1 phase cells at 10 uM after 24 hrs by PI-staining based flow cytometric analysis (reference value: 6.9 +/- 2.1%); assay type: functional
SW-620 [18] = experiment: Induction of cell cycle arrest in human SW620 cells assessed as G1 phase cells at 10 uM after 24 hrs by PI-staining based flow cytometric analysis (reference value: 46.3 +/- 1.8%); assay type: functional
SW-620 [19] = experiment: Induction of cell cycle arrest in human SW620 cells assessed as S phase cells at 5 uM after 24 hrs by PI-staining based flow cytometric analysis (reference value: 41.1 +/- 0.8%); assay type: functional
SW-620 [20] = experiment: Induction of cell cycle arrest in human SW620 cells assessed as G1 phase cells at 5 uM after 48 hrs by PI-staining based flow cytometric analysis (reference value: 51.1 +/- 2.5%); assay type: functional
SW-620 [21] = experiment: Induction of mitotic catastrophe in human SW620 cells assessed as accumulation of G2/M phase cells at 5 to 10 uM after 24 to 48 hrs by PI-staining based flow cytometric analysis relative to control; assay type: functional, cell-based

SMILES: O=C(Nc1ccc([N+](=O)[O-])cn1)c1cc2ccccc2o1
- IC50 (MIA PaCa-2; Homo sapiens, MIA PaCa-2, 72 h): 73.1 µM
- IC50 (SK-BR-3): > 100 µM
- IC50 (HeLa; Homo sapiens, HeLa, 72 h): 42.4 µM
- IC50 (MCF7; Homo sapiens, MCF7, 72 h): 82.8 µM
- IC50 (WI-38; Homo sapiens, WI-38, 72 h): 37.8 µM
- IC50 (SW-620 [1]; Homo sapiens, SW-620, 72 h): 76.5 µM

SMILES: CN(C)c1ccc(NC(=O)c2cc3ccccc3o2)cc1
- IC50 (MIA PaCa-2; mia paca-2): > 100 µM
- IC50 (HeLa; hela): 83.7 µM
- IC50 (MCF7; mcf7): 35.6 µM
- IC50 (WI-38; wi-38): > 100 µM
- IC50 (SW-620 [1]; sw-620): 86 µM

SMILES: Cl.O=C(Nc1ccc(C2=NCCN2)cc1)c1cc2ccccc2o1
- Activity (SW-620 [2]): 43.4%
- Activity (SW-620 [3]): 42.6%
- Activity (SW-620 [4]): inactive
- Activity (SW-620 [5]): 40.7%
- Activity (SW-620 [6]): 4.9%
- Activity (SW-620 [7]): 10.5%
- Activity (SW-620 [8]): 7.1%
- IC50 (MIA PaCa-2; Homo sapiens, MIA PaCa-2, 72 h): 31.5 µM
- IC50 (SK-BR-3): 40.5 µM
- Activity (SW-620 [9]): 13.5%
- Activity (SW-620 [10]): 40.9%
- Activity (SW-620 [11]): inactive
- Activity (SW-620 [12]): 8.3%
- Activity (SW-620 [13]): inactive
- Activity (SW-620 [14]): 46.9%
- Activity (SW-620 [15]): 12.7%
- Activity (SW-620 [16]): 8.2%
- IC50 (HeLa; Homo sapiens, HeLa, 72 h): 27.5 µM
- Activity (SW-620 [17]): 10.4%
- IC50 (MCF7; Homo sapiens, MCF7, 72 h): 26.2 µM
- Activity (SW-620 [18]): 45.7%
- IC50 (WI-38; Homo sapiens, WI-38, 72 h): 23.3 µM
- Activity (SW-620 [19]): 43.9%
- Activity (SW-620 [20]): 46.8%
- Activity (SW-620 [21]): Active
- Activity (SW-620 [1]): Dose-dependent effect
- IC50 (SW-620 [1]; Homo sapiens, SW-620, 72 h): 6.4 µM

SMILES: O=C(Nc1ccc([N+](=O)[O-])cc1)c1cc2ccccc2o1
- IC50 (MIA PaCa-2; Homo sapiens, MIA PaCa-2, 72 h): 26.6 µM
- IC50 (SK-BR-3): > 100 µM
- IC50 (HeLa; Homo sapiens, HeLa, 72 h): 11.4 µM
- IC50 (MCF7; Homo sapiens, MCF7, 72 h): 4.9 µM
- IC50 (WI-38; Homo sapiens, WI-38, 72 h): 47.6 µM
- IC50 (SW-620 [1]; Homo sapiens, SW-620, 72 h): 27.9 µM

SMILES: N#Cc1ccc2nc(NC(=O)c3cc4ccccc4o3)sc2c1
- IC50 (MIA PaCa-2; Homo sapiens, MIA PaCa-2, 72 h): > 100 µM
- IC50 (SK-BR-3): > 100 µM
- IC50 (HeLa; Homo sapiens, HeLa, 72 h): 89.6 µM
- IC50 (MCF7; Homo sapiens, MCF7, 72 h): 21.5 µM
- IC50 (WI-38; Homo sapiens, WI-38, 72 h): 34.9 µM
- IC50 (SW-620 [1]; Homo sapiens, SW-620, 72 h): > 100 µM

SMILES: O=C(Nc1ccc(C2=NCCN2)cn1)c1cc2ccccc2o1
- IC50 (MIA PaCa-2; Homo sapiens, MIA PaCa-2, 72 h): > 100 µM
- IC50 (SK-BR-3): > 100 µM
- IC50 (HeLa; Homo sapiens, HeLa, 72 h): 71.9 µM
- IC50 (MCF7; Homo sapiens, MCF7, 72 h): > 100 µM
- IC50 (WI-38; Homo sapiens, WI-38, 72 h): 68.7 µM
- IC50 (SW-620 [1]; Homo sapiens, SW-620, 72 h): 67.1 µM

SMILES: O=C(Nc1nc2ccc([N+](=O)[O-])cc2[nH]1)c1cc2ccccc2o1
- IC50 (MIA PaCa-2; Homo sapiens, MIA PaCa-2, 72 h): 9.3 µM
- IC50 (SK-BR-3): > 100 µM
- IC50 (HeLa; Homo sapiens, HeLa, 72 h): 9.2 µM
- IC50 (MCF7; Homo sapiens, MCF7, 72 h): 5.2 µM
- IC50 (WI-38; Homo sapiens, WI-38, 72 h): 8.6 µM
- IC50 (SW-620 [1]; Homo sapiens, SW-620, 72 h): 6.9 µM
